Only some compounds are listed: those with a hit (about 3% of all), similar ones and a draw of the others.
NSD2 HMT inh: NSD2 (human) methyltransferase inhibition | O96028 | NSD2 peptide methylation, AlphaScreen, 120 min | inhibition, % at 12.5 µM | actives 0.54% (n = 310,000) | AID 743445; in the data active means inhibition above about 50%
esBAF inh: inhibitors of esBAF chromatin remodeling in mouse ES cells. Bmi1-luciferase knock-in reporter, 24 h; 100% = twice the neutral-well signal. reporter increase, % at 12.5 µM. actives 2% (n = 350,000). AID 602393; in the data active means activation above about 40%; inconclusive means no clear call, values can overlap the other calls;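 further: a rise in the Bmi1 reporter signal indicates esBAF inhibition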
Casp6 inh: caspase-6 (human) enzyme inhibition | P55212 | AID 686996 | actives 0.53% (n = 350,000) | inhibition, % at 12.5 µM | purified caspase-6, Z-VEID-R110 cleavage fluorescence;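 active means mean inhibition across replicates at least about 35%, with every replicate also reaching that limit, limit read from the data; inconclusive means only one of the two criteria met; inactive means neither criterion met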
Target sequence (P55212 24-179 limits assumed): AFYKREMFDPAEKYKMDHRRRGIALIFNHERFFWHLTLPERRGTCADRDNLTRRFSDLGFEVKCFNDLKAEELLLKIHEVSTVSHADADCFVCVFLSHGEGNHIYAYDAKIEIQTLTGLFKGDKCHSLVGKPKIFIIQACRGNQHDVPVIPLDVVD
Target sequence (P55212 194-293 limits assumed): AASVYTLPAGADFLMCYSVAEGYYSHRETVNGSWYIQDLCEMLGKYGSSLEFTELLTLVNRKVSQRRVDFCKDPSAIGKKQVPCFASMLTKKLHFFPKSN
Xi reactivation: activators of X-chromosome reactivation in mouse fibroblasts; XiGFP mouse fibroblasts, % GFP-positive cells imaging, 3 d; cells co-treated with 5-aza-dC sensitizer; scaled so ellipticine positive control = 100%; activation, % at 7.58 µM; actives 0.055% (n = 360,000); AID 743238;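 active means mean normalized replicate activation at least 10% and every replicate at or above 10%; inconclusive means only one of the two criteria met; inactive means mean below 10% and not all replicates reach 10%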
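Assay system: SV40-immortalized XiGFP fibroblast cells, line 68-5-11; buffer or medium: DMEM plus 5-aza-dC sensitizer; compound: one concentration, pinned; timing: compounds 3 days, fix/stain 15 min at room temperature; benchmarks: positive control ellipticine, 6 µM final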
Wnt act: activates Wnt/beta-catenin signaling in a reporter cell assay. activator, plate reader. activation, % at 9.35 µM. actives 1.2% (n = 300,000); in the data active means activation above about 30%, passing the limit was not always enough; inconclusive means no clear call, values can overlap the other calls
MITF TRPM1 HTS: activators of MITF-driven TRPM1 promoter activity in SK-MEL-5 cells; SK-MEL-5 TRPM1-promoter luciferase, 24 h; % of positive control, neutral wells = 0; activation, % at 12.5 µM; actives 0.75% (n = 300,000); AID 588334;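 active means mean activation of at least 80% with every replicate also reaching 80%; inconclusive means mean reaches 80% but some replicate falls short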
Hits are given with their value; – = inactive; ? = inconclusive; · = not tested or not shown.

SMILES	NSD2 HMT inh	esBAF inh	Casp6 inh	Xi reactivation	Wnt act	MITF TRPM1 HTS
CC(=NNc1ccc2ccccc2n1)c1ccccc1O	–	·	–	–	–	–
CC1CCCN(C(=O)c2ccc(Cl)c(S(=O)(=O)N3CCCCCC3)c2)C1 (stereo not drawn)	–	58	–	–	–	–
Cn1c(=O)c(NC2CCCCC2)c2c3c(cccc31)C(=O)c1ccccc1-2	–	·	·	116.2	–	–
Cc1ccc(NC(=O)c2ccc3nccnc3c2)c(C)c1	·	–	–	–	–	99
Clc1ccc2nc(-c3cccc(Br)c3)c(Cc3ccsc3)n2c1	·	–	–	–	–	·
CC1CCCC(C)N1C(=O)CSc1nc2ccccc2s1 (stereo not drawn)	–	74.5	·	·	·	·
CCN1[C@H](C(=O)Nc2nccs2)[C@@H](CO)[C@@H]2Cn3c(ccc(/C=C/c4ccccc4)c3=O)[C@@H]21	·	·	–	–	·	·
COc1ccc(OCC(=O)NCCCn2ccnc2)cc1	–	–	–	–	–	·
Cc1ccccc1/C=C\c1nc2ccccc2c(=O)[nH]1	–	·	–	–	–	–
COc1ccc2[nH]cc(C(=O)CCl)c2c1	–	–	–	–	–	–
Cc1ccc(C(=O)Nc2nnc(NC(=S)Nc3ccccc3)s2)cc1	–	56.4	–	–	–	–
CCc1ccc(NC(=O)CSCc2nc(N)nc(Nc3ccccc3CC)n2)cc1	–	–	·	–	–	–
Clc1ccc(NCc2cccnc2)cc1	–	–	–	–	–	–
COc1cccc(NC(=O)c2csc3c2CCCC3)c1	–	68.6	–	–	45.9	95.1
Nc1ccc(OC(=O)Nc2ccc(O)cc2)cc1	–	–	61	–	–	–
O=C(/C=C1\SC(=O)N(CC(=O)Nc2ccc(F)cc2)C1=O)Nc1ccc(Cl)cc1	–	·	–	–	·	–
Cc1ccccc1-c1nnc(-c2ccccc2)o1	·	43	·	·	·	–
COc1ccc2nc(NC(=O)C3CCCO3)sc2c1 (stereo not drawn)	–	·	–	–	–	–
CO[C@@H]1CN(C)C(=O)c2ccc(NC(C)=O)cc2OC[C@H](C)N(C(=O)C2CC2)C[C@@H]1C	·	–	–	–	·	·
C=CCSc1nn2c(=O)c3ccccc3nc2s1	·	–	·	·	52	·
COc1ccc(-c2csc(NC(=O)c3ccco3)n2)cc1	–	65	·	·	–	83
Nc1c(C(=O)NCC2CCCO2)c2nc3ccccc3nc2n1-c1ccccc1 (stereo not drawn)	–	–	·	·	·	–
Cc1nnc(-c2ccccc2)o1	–	–	–	–	–	–
Cc1ccc(-c2csc(NC(=O)c3ccco3)n2)cc1C	–	47	–	–	41	·
COc1ccc(Cc2nnc(NC(=O)C(C)C)s2)cc1	–	–	–	–	–	·
SMILES	NSD2 HMT inh	esBAF inh	Casp6 inh	Xi reactivation	Wnt act	MITF TRPM1 HTS
CCC(=O)Nc1ccc2c(c1)OC[C@H](C)N(Cc1cccc(F)c1)C[C@H](C)[C@@H](OC)CN(C)C2=O	·	–	–	–	·	·
O=C(Nc1cccc(-c2ccc(N3CCOCC3)nn2)c1)c1ccccc1	–	–	–	–	–	?
CC(C)CNC(=O)C1(C)CCCN1C(=O)Cc1cccc2ccccc12 (stereo not drawn)	–	–	54.2	–	–	·
COc1ccc2[nH]c(=O)c(CNc3ccccc3C)cc2c1	–	·	–	–	38.9	–
CCOC(=O)Cc1nnc(NC(=O)C(CC)Sc2nncn2C)s1 (stereo not drawn)	·	–	–	–	–	·
CCOC(=O)c1oc2c(c1C)C(=O)CCC2	–	·	·	–	–	–
CN(C)C(=O)[C@H]1[C@H](CO)[C@H]2Cn3c(ccc(C4=CCCC4)c3=O)[C@@H]1N2CC1CCCC1	·	·	–	–	·	·
Cc1ccccc1Cn1ccc(-c2ccc3c(c2)OCO3)n1	–	60	·	·	·	–
O=C(NCCc1nnc2ccccn12)c1cccs1	–	–	–	–	–	–
COCC(=O)N1CC2(C1)[C@H](c1ccc(-c3cccc(C)c3)cc1)[C@H](CO)N2C(=O)C1CC1	·	·	–	–	·	·
O=C(Cc1ccc(Cl)cc1)N1CCc2ccccc2C1	–	46	–	–	?	·
CCOc1ccc(NC(=O)c2ccc(CC)s2)c([N+](=O)[O-])c1	–	50.0	–	–	–	–
Cc1ccc(-c2ccc3c(c2)O[C@@H](CN(C)Cc2ccccc2)[C@@H](C)CN([C@@H](C)CO)S3(=O)=O)cc1	·	–	–	–	·	·
CCOc1ccc(C(=O)N(CC(=O)Nc2cccc(C)c2C)CC2CCCO2)cc1OC (stereo not drawn)	–	–	–	–	51	–
COc1ccc(/C=N/NC(=O)c2ccccc2O)cc1CN1CCOCC1	–	–	42	–	–	–
O=C(O)C1=C(C2CCCCC2)C(=O)c2ccccc21	–	·	–	–	–	–
CC(=O)N(C)C[C@@H]1Oc2cc(C3=CCCCC3)ccc2S(=O)(=O)N([C@H](C)CO)C[C@H]1C	·	·	·	–	·	·
CCN(CC)c1ccc(/C=C/c2cc(-c3ccccc3)c3ccccc3n2)cc1	–	–	–	95.2	–	–
CC(=O)c1c(C)[nH]c(C(=O)OCc2ccc([N+](=O)[O-])cc2)c1C	–	41.1	–	–	–	–
COc1cc2c3nnc(-c4ccccc4)c-3cn(Cc3ccccc3F)c2cc1OC	–	·	·	97	–	·
Cc1cccc(-c2cnn(-c3cccc([N+](=O)[O-])c3)c2N)c1	–	·	–	–	–	–
O=C1CNC(=S)N1c1nc(-c2ccccc2)cs1	–	·	–	–	50	88
COc1ccc(NC(=O)N(CCCN(C)C)Cc2cc3cc(OC)ccc3[nH]c2=O)cc1	–	–	·	–	–	–
Cc1ccc(NC(=O)CN2C(=O)N/C(=C/c3cc(C)n(-c4ccc(C(=O)O)cc4)c3C)C2=O)cc1	–	·	54	–	–	–
Oc1ccc(-c2cccc(-c3ccc(O)cc3)n2)cc1	·	47.6	·	·	–	·
SMILES	NSD2 HMT inh	esBAF inh	Casp6 inh	Xi reactivation	Wnt act	MITF TRPM1 HTS
Fc1ccccc1-c1nc(-c2ccccc2)no1	–	–	·	·	46.1	–
C=CCn1c(-c2ccccc2)c[nH]c1=S	–	64.5	·	·	42.5	–
CCCCNS(=O)(=O)c1cc(-c2nn(C)c(=O)c3ccccc23)ccc1C	–	–	36	–	–	–
O=S(=O)(c1cccc(F)c1)N1CCN(Cc2cccc(OCCO)c2)CC1	·	·	–	·	·	·
O=C(c1ccco1)N1CCN(c2ccc(Cl)c(Cl)c2)CC1	–	44.4	·	·	–	–
O=C(Nc1ccc2c(c1)OCCO2)c1cccc(S(=O)(=O)N2CCOCC2)c1	–	?	·	·	45	–
COC(=O)[C@@H]1[C@@H](CO)[C@@H]2Cn3c(ccc(C4=CCCCC4)c3=O)[C@@H]2N1Cc1cccnc1	·	·	–	–	·	·
C/C(Cl)=C/CSc1nn2c(=O)c3ccccc3nc2s1	–	–	–	·	·	?
Cc1oc(-c2ccc(F)cc2)cc1-c1nn2c(-c3ccco3)nnc2s1	–	·	56.9	·	–	·
O=C(Cn1cnc2ccccc2c1=O)Nc1ccc2c(c1)OCO2	–	57.1	–	–	–	–
O=C(Nc1ccc2c(c1)OCO2)c1ccccn1	–	–	–	–	45.9	–

Source: PubChem BioAssay (Broad Institute)
